# OXTR agonist = human OXTR agonists, primary screen, fluorescence, CHO-OTR cells, Fluo-8 calcium; AID 2435, 2010; Fluo-8 calcium fluorescence; normalized: DMSO 0%, oxytocin 100%; 0.32% of 320,000 active; activation, % at 3 µM;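 active means activation above the mean of all tested compounds plus 3 SD, cutoff set per screening run, cut at about 20% in these data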;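 further: peak over basal fluorescence ratio from a 100 s FLIPR kinetic read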
# Target sequence (P30559 whole entry, looked up): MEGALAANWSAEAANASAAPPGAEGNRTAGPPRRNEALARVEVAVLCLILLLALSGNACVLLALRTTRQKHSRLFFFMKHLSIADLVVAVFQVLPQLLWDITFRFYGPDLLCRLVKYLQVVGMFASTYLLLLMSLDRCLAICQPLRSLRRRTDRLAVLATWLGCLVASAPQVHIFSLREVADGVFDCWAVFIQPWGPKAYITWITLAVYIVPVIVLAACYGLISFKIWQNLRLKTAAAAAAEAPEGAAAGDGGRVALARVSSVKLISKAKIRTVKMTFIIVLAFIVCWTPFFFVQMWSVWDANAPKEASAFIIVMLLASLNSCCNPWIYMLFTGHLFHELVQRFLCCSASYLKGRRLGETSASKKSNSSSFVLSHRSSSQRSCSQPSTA
# TAAR1 antagonist = human TAAR1 antagonists, primary screen, Fluo-8 calcium fluorescence, CHO RD-HGA16 cells. Trace amine-associated receptor 1 (Homo sapiens), Q96RJ0. antagonist. inhibition, % at 3 µM. 1.5% of 360,000 active. AID 624466, 2012;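 active means inhibition above a per-plate cutoff, the mean inhibition of test compounds on that plate plus 3 SD, cut at about 49% in these data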;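 further: 0% = DMSO plus EC80 beta-PEA response and 100% = DMSO alone without agonist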
# Target sequence (Q96RJ0 whole entry, looked up): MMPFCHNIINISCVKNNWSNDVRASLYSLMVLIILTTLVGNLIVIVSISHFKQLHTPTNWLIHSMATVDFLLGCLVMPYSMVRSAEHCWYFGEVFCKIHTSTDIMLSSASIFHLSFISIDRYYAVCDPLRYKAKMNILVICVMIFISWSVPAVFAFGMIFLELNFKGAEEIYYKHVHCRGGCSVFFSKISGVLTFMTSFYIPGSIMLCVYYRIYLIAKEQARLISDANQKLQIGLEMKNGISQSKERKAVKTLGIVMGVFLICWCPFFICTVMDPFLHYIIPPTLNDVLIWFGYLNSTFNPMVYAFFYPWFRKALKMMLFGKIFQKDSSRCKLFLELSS
#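 Test system: RD-HGA16 CHO cells with stable hTAAR1 and Gα16 / Probe or stimulus: EC80 β-phenethylamine stimulus / Times: seeding 17-24 h prior, 75-min 37 °C, 30-min RT dye loading / Detection: Fluo-8 calcium-sensitive fluorescence / Read-out basis: % inhibition scaled between DMSO and EC80 PEA controls / Repeats: singlicate, one well per test compound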
# V1R ag counter = agonists of human V1a receptor, primary screen, counter-screen for OXTR agonist project, fluorescence, CHO-V1R cells. Fluo-8 calcium fluorescence, agonist mode; 0% DMSO, 100% 3 nM vasopressin. activation, % at 3 µM. 0.25% of 320,000 active;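 active means activation above the mean activation of all tested compounds plus 3 SD, per screening run, cut at about 20% in these data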;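 further: signal is peak over basal fluorescence ratio across a 100 second FLIPR read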
# OXTR potentiate = human OXTR potentiators, primary screen, fluorescence, CHO-OTR cells, Fluo-8 calcium; 0.061% of 320,000 active; activation, % at 3 µM; Fluo-8 calcium fluorescence, potentiator mode; 0% = oxytocin EC15, 100% = EC100; Oxytocin receptor (Homo sapiens), P30559;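 active means activation above that plate's cutoff, the mean activation of tested compounds plus 3 SD, cut at about 6.6% in these data, passing the limit was not always enough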;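 further: 100% uses oxytocin at 75 nM as the full agonist control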
#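 Material: CHO-OTR cells, human receptor; compound dosing: single dose, 3.0 µM nominal final compound concentration; schedule: 6 min compound pre-incubation at room temperature, 100 s kinetic read; measured by: kinetic Fluo-8 calcium fluorescence; read-out basis: % activation vs EC15 and EC100 oxytocin; controls: EC15 oxytocin alone as 0%, 75 nM oxytocin as 100%; replicates: singlicate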
# TAAR1 ag = human TAAR1 agonists, primary screen, Fluo-8 calcium fluorescence, CHO RD-HGA16 cells. Trace amine-associated receptor 1 (Homo sapiens), Q96RJ0. vehicle wells 0%, saturating PEA agonist 100%. activation, % at 3 µM. 0.99% of 360,000 active. AID 624467, 2012;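 active means activation above the mean activation of all test compounds in the run plus 3 SD, cut at about 38% in these data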
#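 Benchmarks: low control DMSO, high control PEA (EC100); System: CHO RD-HGA16 cells carrying human TAAR1 plus Gα16; Detection: Fluo-8 fluorescence, 5 s baseline then 140 s kinetic read; Schedule: 17-24 h plating, Fluo-8 75 min 37 °C, 30 min RT; Read-out basis: % activation from peak over basal fluorescence ratio, DMSO-to-PEA scaled.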
# nonsel antag count = nonselective antagonists in TAAR1 counter-screen cells, counter-screen for hTAAR1 antagonist project, cell-based, fluorescence, calcium. shares compounds with TAAR1 antagonist. counterscreen cell line, antagonist mode. inhibition, % at 3 µM. 77% of 2,400 active; in the data active means inhibition above about 22%;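 further: CHO-Ga16 host cells stimulated with ATP at an EC80 level; 0% = agonist EC80 plus vehicle and 100% = vehicle without agonist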
# TAAR1 ant conf = human TAAR1 antagonists, retest of hits, confirmation, cell-based, fluorescence; shares compounds with TAAR1 antagonist; AID 651785, 2012; inhibition, % at 3 µM; 40% of 2,400 active; TAAR1-expressing cells, fluorescence antagonist read-out; in the data active means inhibition above about 49%;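 further: CHO-Ga16 host cells challenged with agonist PEA near its EC80; 0% = agonist at EC80 plus vehicle and 100% = vehicle with no agonist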
# Ga16 ag counter = calcium activation in Ga16-expressing cells, counter-screen for TAAR1 antagonist project, cell-based, fluorescence; shares compounds with TAAR1 antagonist; agonist counterscreen; activation, % at 3 µM; 18% of 2,400 active; AID 651953, 2012; in the data active means activation above about 12%;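 further: 0% = vehicle wells and 100% = saturating stimulus response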
# TAAR1 ag count = TAAR1 activation by candidate antagonists – cell-based, fluorescence, counter-screen for TAAR1 antagonist project; shares compounds with TAAR1 antagonist; hTAAR1 cell line, agonist mode; activation, % at 3 µM; 2% of 2,400 active; in the data active means activation above about 37%;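 further: CHO cells stably expressing TAAR1 with calcium dye readout; 0% = DMSO vehicle and 100% = full agonist response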
# The depositor's hits bear a star; · = no result given. Sampled rows, rich in hits. Any-hit rate of the full collection: about 2.3%.
SMILES,OXTR agonist,TAAR1 antagonist,V1R ag counter,OXTR potentiate,TAAR1 ag,nonsel antag count,TAAR1 ant conf,Ga16 ag counter,TAAR1 ag count
CCOC(=O)c1c(C)[nH]c(C(=O)NNC(=O)c2ccccc2)c1C,0,·,0,-2,·,·,·,·,·
COc1ccc(C2=NOC(Cn3nc(C(=O)NCc4ccco4)cc3-c3ccccc3)C2)cc1 (centres undefined),4,66*,1,-13,19,34*,56*,9,6
COc1ccccc1CN(C)C(=O)c1cc(-c2cccs2)nc2ccccc12,0,70*,2,-11,12,37*,56*,6,5
COc1cc2ccccc2nn1,-1,6,0,-9,7,·,·,·,·
Cc1cc(C)cc(OCC(=O)Nc2ccc(N3CCN(C(=O)c4ccco4)CC3)cc2)c1,6,74*,9,-13,23,43*,62*,12*,9
CC(NC(=O)C1c2ccccc2Oc2ccccc21)C1CCCO1 (centres undefined),1,-11,0,-2,0,·,·,·,·
CCN(CC)S(=O)(=O)c1ccc(OC)c(NC(=O)C(C)Oc2ccc3c(C)cc(=O)oc3c2)c1 (centres undefined),-2,103*,2,3,1,8,-8,9,13
CCOc1cc(C(=S)N2CCOCC2)ccc1OC(=O)c1ccccc1,-2,0,4,-3,0,·,·,·,·
Cc1cc(C)c(S(=O)(=O)N2CCN(c3ccccn3)CC2)c(C)c1,·,0,·,·,1,·,·,·,·
Cc1cc(C(=O)COC(=O)c2nccnc2N)c(C)n1C,-1,105*,0,-14,-3,11,7,-1,-2
COc1ccc(CN2CCNC(=O)C2CC(=O)NC2CCCCCCC2)cc1C (centres undefined),-1,-19,0,-9,1,·,·,·,·
Cc1ccc(C)c(S(=O)(=O)NCCCc2ccccc2)c1,-2,15,0,-3,0,·,·,·,·
CN(C)c1ccc(C(C(=O)NCC2CCCO2)N(Cc2ccco2)C(=O)c2snc(C(N)=O)c2N)cc1 (centres undefined),0,67*,2,-22,20,34*,52*,9,11
CCOC(=O)C[C@@H]1OC[C@H](C)N1S(=O)(=O)c1ccc(C)cc1,·,-18,·,·,0,·,·,·,·
COc1ccc(CC(=O)Nc2cccc(-c3nnc(-c4ccccc4)o3)c2)cc1OC,·,71*,·,·,29,57*,73*,18*,17
CC(C)(C)c1cc(C(=O)NCc2cc(F)cc3c2OCOC3)n(Cc2ccccc2)n1,-2,81*,-2,-15,4,34*,55*,5,2
N#Cc1ccc2c(=O)n(-c3ccccc3)sc2c1,·,20,·,·,32,·,·,·,·
COC(=O)c1ccc(CSc2nc3ccccc3c(=O)n2CC(C)C)o1,-2,18,-1,-9,14,·,·,·,·
CC(C)(C)OC(=O)NCCCCCNC(=O)c1nc[nH]c1C(=O)N1CCc2ccccc2C1,0,76*,1,-5,22,34*,52*,11,14
C[C@@H](C(=O)O)[C@H]1C[C@]1(C)[C@H](NC(=O)OCc1ccccc1)c1ccccc1,0,75*,0,-9,-1,6,3,2,-1
COc1cc(/C=C(\C#N)c2nc3ccccc3[nH]2)ccc1Oc1ccc([N+](=O)[O-])cn1,4,84*,4,-5,20,50*,65*,11,9
CC(C)OCC(O)CN1CCC(Cc2ccccc2)CC1 (centres undefined),-1,-14,0,-7,2,·,·,·,·
NC(=O)COc1cccc(/C=N/NC(=O)c2ccc(-n3cccc3)cc2)c1,1,84*,0,-2,7,18,55*,5,3
C[C@H](O)[C@@H]1C(=O)N2CCc3c([nH]c4c(-c5ccccc5)cccc34)[C@@H]2C[C@@H]1N(C)C(=O)Nc1cccc2ccccc12,·,27,·,·,5,·,·,·,·
CCCCNC(=S)N(C)/N=C/c1ccc(OCC(=O)Nc2c(C)cc(C)cc2C)c(OC)c1,-1,35,1,-10,5,·,·,·,·
SMILES,OXTR agonist,TAAR1 antagonist,V1R ag counter,OXTR potentiate,TAAR1 ag,nonsel antag count,TAAR1 ant conf,Ga16 ag counter,TAAR1 ag count
Cc1ccccc1NC(=S)NNc1ncc(C(F)(F)F)cc1Cl,10,1,8,-6,11,·,·,·,·
CCn1c(CNC(=O)c2ccccc2F)nnc1SCC(=O)NC1CCCCC1C (centres undefined),-1,-11,1,1,10,·,·,·,·
CCN(CC)S(=O)(=O)c1ccc(N2CCOCC2)c(NC(=O)c2cccc(C#N)c2)c1,1,104*,0,-2,-3,8,2,0,5
CCC(=O)N1c2ccccc2NC2=C(C(=O)CCC2)C1c1ccc(N(C)C)cc1 (centres undefined),0,10,0,-11,0,·,·,·,·
COc1ccc(-c2cc(C(=O)N(C)CC(=O)Nc3cccc(F)c3)c3ccccc3n2)cc1OC,·,76*,·,·,15,44*,61*,11,8
COc1ccc(-c2csc(NC(=O)c3ccccc3NS(=O)(=O)c3ccc(F)c(F)c3)n2)cc1,15,55*,10,-9,2,60*,71*,10,4
COc1ccc(OC)c(N2CC(O)=C(c3nc4ccccc4s3)C2=N)c1,0,3,1,-11,13,·,·,·,·
Cc1ccc(S(=O)(=O)NCCC(=O)Nc2cc(S(=O)(=O)N(C)C)ccc2C)cc1C,0,-24,0,-10,2,·,·,·,·
c1ccc(OCCN2CCN(C(c3ccccc3)c3ccccc3)CC2)cc1,-2,-34,1,-3,4,·,·,·,·
COc1ccc(-n2nc3c(c2NC(=O)c2ccc(Br)o2)CS(=O)(=O)C3)cc1,1,0,0,-7,4,·,·,·,·
CCN1C(=O)c2cccc3c(Cl)ccc(c23)C1=O,-2,-24,-1,-16,-1,·,·,·,·

# Bioassay records: PubChem BioAssay, The Scripps Research Institute Molecular Screening Center
